GalR3 antagonist = human GalR3 antagonism. HEK293 GalR3-CNG cAMP membrane potential fluorescence; galR3 body fused to GalR1 C-terminus. inhibition, % at 3 µM. 0.44% of 360,000 active. O60755. AID 651719;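 active means inhibition above the screen-wide average plus 3 SD, cut at about 13% in these data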;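 further: forskolin and galanin both at EC90 stimulate the cells; cAMP rise reported by CNG channel membrane potential dye signal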
Target sequence (O60755 1-299 limits assumed): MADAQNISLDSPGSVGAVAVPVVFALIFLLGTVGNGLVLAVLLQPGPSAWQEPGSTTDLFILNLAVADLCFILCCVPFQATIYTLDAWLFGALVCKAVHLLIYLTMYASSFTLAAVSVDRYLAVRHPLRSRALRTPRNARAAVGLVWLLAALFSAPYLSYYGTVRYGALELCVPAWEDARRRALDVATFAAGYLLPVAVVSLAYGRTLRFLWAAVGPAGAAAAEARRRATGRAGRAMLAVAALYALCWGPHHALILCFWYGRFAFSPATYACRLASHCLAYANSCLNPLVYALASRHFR
NR2E3 ag-1 = agonists of human nuclear receptor NR2E3; Q9Y5X4; GST-NR2E3/biotin-RetCOR TR-FRET, 1536-well; inhibition of corepressor binding, % at 4.78 µM; 0.12% of 320,000 active; AID 2300;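 active means percent inhibition above the cutoff of mean plus 3 SD of all tested compounds, set per screening campaign, cut at about 20% in these data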
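System: GST-NR2E3 and biotin-RetCOR proteins; probe or stimulus: 7 nM biotin-RetCOR; doses: compound at 4.8 µM, single dose; schedule: Compound–protein incubation for 5 h at 4 °C; detection: time-resolved FRET; read-out: percent inhibition; controls: biotin wells as high control, 0.6% DMSO wells as low control; format: 1536-well plates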
CHT block = inhibits the human high affinity choline transporter | Q9GZV3 | CHT-expressing cells, membrane potential dye, choline response; active compounds read low | B-score at 10 µM | 0.86% of 310,000 active | AID 488975;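 active means B-score over 3 SD under the library average, and starting fluorescence ratio not unusually high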;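 further: choline stimulus applied at its EC90 after an EC20 pre-addition; B-score computed on integrated fluorescence ratio after choline addition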
NR2E3 ag-2 = agonists of human NR2E3 nuclear receptor; Q9Y5X4; CHO-S Gal4-NCOR/VP16-NR2E3 two-hybrid, luciferase; inhibition of corepressor binding, % at 3.98 µM; 0.35% of 360,000 active;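 active means inhibition above the mean of all tested compounds plus 3 SD, cut at about 70% in these data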;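 further: higher means lower luciferase signal from less NR2E3 corepressor binding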
CHT allo act = allosterically activates the human high affinity choline transporter; Q9GZV3; CHT-expressing cells, membrane potential dye, choline EC20; active compounds read high; LV-AA mutant CHT in HEK293 cells; B-score at 10 µM; 0.49% of 310,000 active;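 active means initial fluorescence not abnormally high and integrated response B-score, plate-corrected, over 3 SD above library mean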
NR2F2 inh = inhibitors of human COUP-TFII (NR2F2); HEK293T NGFI-A luciferase reporter, luminescence; 0.7% of 370,000 active; P24468; inhibition, % at 8.6 µM;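 active means inhibition above a per-plate cutoff, mean inhibition of test wells between control levels plus 3 SD, cut at about 38% in these data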;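 further: cells cotransfected with COUP-TFII expression vector driving the NGFI-A reporter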
Target sequence (P24468 whole entry, looked up): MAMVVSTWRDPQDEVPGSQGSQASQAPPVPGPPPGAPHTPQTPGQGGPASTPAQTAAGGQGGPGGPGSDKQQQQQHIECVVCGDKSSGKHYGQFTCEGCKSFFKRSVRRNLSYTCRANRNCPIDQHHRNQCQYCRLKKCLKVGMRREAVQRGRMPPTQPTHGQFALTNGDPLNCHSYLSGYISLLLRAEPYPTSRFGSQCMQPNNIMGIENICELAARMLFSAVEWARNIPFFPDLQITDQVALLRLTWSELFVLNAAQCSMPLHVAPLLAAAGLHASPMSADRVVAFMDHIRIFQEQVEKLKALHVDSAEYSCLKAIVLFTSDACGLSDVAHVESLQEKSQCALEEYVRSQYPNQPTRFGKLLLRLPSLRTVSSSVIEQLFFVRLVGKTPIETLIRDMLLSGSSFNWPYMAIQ
CHT block conf = confirmation of human choline transporter CHT inhibitors. CHT activity remaining % of control (active compounds read low), % at 10 µM. CHT-expressing cells, choline membrane potential dye; LV-to-AA substituted CHT, HEK293 cells. AID 493221. shares compounds with CHT block. 70% of 2,400 active;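 active means choline transporter activity left, mean of duplicates at 10 µM, below buffer-only control mean minus 3 SD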;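 further: depolarization triggered by choline at its EC90 following an EC20 pre-addition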
HEK293 MPD ctr = activity in parental HEK293 cells lacking CHT; membrane potential dye, choline response; active = decrease or increase beyond buffer ±3SD; AID 493222; shares compounds with CHT block; 4% of 2,400 active; membrane potential ratio readout (active if shifted either direction beyond buffer ±3SD; no single direction) at 10 µM;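 further: parental cells lack the transporter so any hit is non-specific; ratio is peak minus trough fluorescence over baseline after EC90 choline challenge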
Of the large screens only hits and unclear results are named; the others gave an inactive call (follow-up assays come after a bar, where shown). A selection: hits, their analogues and other compounds. The true share with any hit is near 2.3%.

Cc1cccc(C2c3[nH]c4ccccc4c3CCN2C(=O)c2cc3c([nH]c2=O)CCCC3)n1 (stereo not given)	CHT block -9.56 | CHT block conf 9.3% | HEK293 MPD ctr inactive
O=C(CSc1ccc2nnc(-c3cccc(F)c3)n2n1)NCC1CCCO1 (stereo not given)	none
O=C(N/N=C/c1cccs1)c1cccc(S(=O)(=O)Nc2ccc(Cl)cc2)c1	CHT block -5.5 | CHT block conf inactive | HEK293 MPD ctr inactive
Cc1ncoc1C(=O)N1CCc2c([nH]c3ccccc23)C1c1ccccc1F (stereo not given)	none
O=C(Nc1ccc(OC(F)(F)F)cc1)Nc1c(-c2ccc(C(F)(F)F)cc2)nc2ncccn12	none (no result: GalR3 antagonist, NR2E3 ag-1, CHT block, NR2E3 ag-2, CHT allo act)
COC(=O)C[C@H]1CC[C@@H]2[C@@H](COc3ccc(NC(=O)c4ccno4)cc3C(=O)N2C)O1	none (no result: GalR3 antagonist, NR2E3 ag-1, CHT block, NR2E3 ag-2, CHT allo act)
COC(=O)c1ccc(COc2ccccc2OC)o1	none
Brc1ccc2[nH]c3c(N4CCc5ccccc5C4)ncnc3c2c1	none (no result: GalR3 antagonist, NR2E3 ag-2, NR2F2 inh)
C=CC[C@H]1CC(Cc2ccccc2)=C[C@H](CC=C)N1	CHT block -8.6 | CHT block conf -13% | HEK293 MPD ctr -17
O=C(CCCc1nc2ccccc2s1)Nc1ccc(N2CCOCC2)cc1	CHT block -6.7 | CHT block conf inactive | HEK293 MPD ctr inactive
CC1Cc2ccccc2N1C(=O)COC(=O)c1ccc(O)cc1 (stereo not given)	CHT block -5.5 | CHT block conf 52% | HEK293 MPD ctr inactive
N#Cc1ccccc1N1CCN(S(=O)(=O)c2ccc3c(c2)CCC(=O)N3)CC1	none (no result: GalR3 antagonist, NR2E3 ag-1, CHT block, NR2E3 ag-2, CHT allo act)
CC(=O)OC(C(=O)NC1CCCCC1)c1ccc(Cl)c(Cl)c1 (stereo not given)	CHT block -11 | CHT block conf inactive | HEK293 MPD ctr inactive
COC(=O)CSc1[nH]c2ccc(F)cc2c1[N+](=O)[O-]	CHT block -7.2 | CHT block conf 15% | HEK293 MPD ctr inactive
O=CN/C=C/c1cc(O)ccc1O	CHT block -7.4 | CHT block conf 48% | HEK293 MPD ctr inactive
COc1ccc(-n2sc3c(c2=S)-c2cc(OC)ccc2NC3(C)C)cc1	none
O=C(NC(=S)NNC(=O)[C@H]1C[C@@H]1c1ccccc1)c1cccc(F)c1	CHT block -7.8 | CHT block conf 49% | HEK293 MPD ctr inactive
Cc1cnc(C)c(N2CCN(Cc3nc(-c4cccc(F)c4F)oc3C)CC2)n1	CHT block -7.2 | CHT block conf 29% | HEK293 MPD ctr inactive
CCCCCCn1c(CN2CCC(C)CC2)nc2c1c(=O)n(C)c(=O)n2C	none
COc1cccc2c(=O)c3ccoc3n(C)c12	none
Cc1nn(Cc2ccccc2)c(Cl)c1/C=C1\NC(=S)NC1=O	CHT block -7.7 | CHT block conf inactive | HEK293 MPD ctr inactive
O=C1c2cccnc2C(=O)N1Cc1ccc(Cl)cc1	none
O=C(CSc1nnc(-c2ccco2)n1Cc1ccco1)NCc1ccccc1	CHT block -5.1 | CHT block conf inactive | HEK293 MPD ctr inactive
CC(OC(=O)CCN1C(=O)c2cccc([N+](=O)[O-])c2C1=O)C(=O)Nc1cc(Cl)cc(Cl)c1 (stereo not given)	CHT block -6.6 | CHT block conf 60% | HEK293 MPD ctr inactive
O=C(NC1CCCCN(Cc2cccc(Cl)c2)C1=O)c1ccc(Cl)cc1Cl (stereo not given)	none (no result: GalR3 antagonist, NR2E3 ag-1, CHT block, NR2E3 ag-2, CHT allo act)
CCOC(=O)C1=C(CC)OC(N)=C(C#N)C1c1cc(OC)ccc1OC (stereo not given)	CHT block -13 | CHT block conf inactive | HEK293 MPD ctr inactive
NC(=O)CSc1nc2sc3c(c2c2ncnn12)CCCC3	none
COc1cccc(NC(=O)c2cc3ccccc3o/c2=N\O)c1	CHT block -6.3 | CHT block conf inactive | HEK293 MPD ctr inactive
O=C(c1cc2c([nH]c1=O)CCCC2)N1CCc2c([nH]c3ccccc23)C1c1ccccc1F (stereo not given)	CHT block -11.6 | CHT block conf 29.6% | HEK293 MPD ctr inactive
CCOc1ccc(-c2nc(C#N)c(NCc3ccc4c(c3)OCO4)o2)cc1	none
Cc1cccc(C(=O)Nc2c(-c3ccc(C(F)(F)F)cc3)nc3ncccn23)c1	none (no result: GalR3 antagonist, NR2E3 ag-1, CHT block, NR2E3 ag-2, CHT allo act)
CSC(SC)=C(C#N)C(=O)c1ccccc1	CHT block -5 | CHT block conf 37% | HEK293 MPD ctr inactive
O=C(NCc1ccccc1)C1CCN(c2nc(-c3ccc(Br)cc3)cs2)CC1	none (no result: GalR3 antagonist, NR2E3 ag-1, CHT block, NR2E3 ag-2, CHT allo act)
NC(=O)c1nsc(C(=O)N(Cc2ccc(F)cc2)C(C(=O)NC2CCCC2)c2ccco2)c1N (stereo not given)	CHT block -7.91 | CHT block conf inactive | HEK293 MPD ctr inactive
CC(C)NCC(O)c1ccc(O)c(O)c1 (stereo not given)	CHT block -6.4 | CHT block conf 30% | HEK293 MPD ctr inactive
COc1ccc(Cn2cc(CN3[C@H](CC(C)C)COc4cc(Br)ccc4S3(=O)=O)nn2)cc1	none (no result: GalR3 antagonist, NR2E3 ag-1, CHT block, NR2E3 ag-2, CHT allo act)
COc1ccc(CNC(=O)CNC(=O)[C@@H]2Cc3ccccc3CN2)cc1	none
CCOc1ccc(-n2c(SCC(=O)Nc3ccc4cn[nH]c4c3)nnc2-c2ccc(C(C)(C)C)cc2)cc1	none (no result: GalR3 antagonist, NR2E3 ag-1, CHT block, NR2E3 ag-2, CHT allo act)
O=C1NC(=S)S/C1=C\c1coc2ccccc2c1=O	CHT block -8.39 | CHT block conf 55.1% | HEK293 MPD ctr inactive
COC(=O)c1cc(Br)c(=O)n(-c2ccccn2)c1	none
Cc1ccccc1NC(=S)NNC(=O)c1cccnc1	none
O=C(CN1CCN(Cc2ccc(Cl)cc2)CC1)N1CCc2ccccc21	CHT block -6.2 | CHT block conf 48% | HEK293 MPD ctr inactive
C[N+]1=C2N[C@@H](c3ccccc3)CC(=O)N2/C(=C\c2ccccc2)[C@@H]1Cc1ccccc1	none (no result: GalR3 antagonist, NR2E3 ag-1, CHT block, NR2E3 ag-2, CHT allo act)
COc1cccc(OC)c1C(=O)NC(=S)NNC(=O)[C@H]1C[C@@H]1c1ccccc1	none
Cc1noc(C)c1S(=O)(=O)Nc1ccccc1Oc1ccccc1	CHT block -13 | CHT block conf inactive | HEK293 MPD ctr inactive
